From ChEMBL document CHEMBL4138263, “Taburnaemines A-I, Cytotoxic Vobasinyl-Iboga-Type Bisindole Alkaloids from Tabernaemontana corymbosa” (J Nat Prod, 2018)

Legend:
Assay type in all cases: functional, cell-based
[1] = test system: MCF7; assay: Antiproliferative activity against human MCF7 cells after 72 hrs by sulforhodamine B assay; details: MCF7, 72 h
Outline: (§1)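 Cells grown in RPMI-1640 with 2 mM L-glutamine, 25 mM HEPES, 10% FBS, streptomycin and penicillin; seeded at 4000–12 000 cells per well and exposed to compounds for 72 h. Fixed in 10% trichloroacetic acid, stained with 0.04% SRB, bound dye dissolved in 10 mM Tris base, absorbance read at 515 nm. IC50 from at least three independent experiments run in duplicate.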

[2] = test system: KB; assay: Antiproliferative activity against human KB cells after 72 hrs by sulforhodamine B assay; outline: as §1
[3] = test system: A549; assay: Antiproliferative activity against human A549 cells after 72 hrs by sulforhodamine B assay; details: A549, 72 h; outline: as §1
[4] = Antiproliferative activity against human KBVIN cells after 72 hrs by sulforhodamine B assay; outline: as §1
[5] = test system: MDA-MB-231; assay: Antiproliferative activity against human MDA-MB-231 cells after 72 hrs by sulforhodamine B assay; details: MDA-MB-231, 72 h; outline: as §1

| SMILES | IC50 [1] | IC50 [2] | IC50 [3] | IC50 [5] | IC50 [4] |
| --- | --- | --- | --- | --- | --- |
| CC[C@H]1C[C@@H]2C[C@@]3(C(=O)OC)c4[nH]c5c([C@@H]6C[C@H]7[C@@]8(C(=O)OC)CO[C@H](N(C)[C@H]8Cc8c6[nH]c6ccccc86)[C@@]76O[C@H]6C)c(OC)ccc5c4CCN([C@@H]2CC(C)=O)[C@@H]13 | > 10 µM | 7.4 µM | 8.6 µM | 7.7 µM | 6.6 µM |
| C/C=C1/CN(C)[C@H]2Cc3c([nH]c4ccccc34)[C@H](c3cc4c5c([nH]c4cc3OC)[C@]3(C(=O)OC)C[C@@H]4C[C@H](CC)[C@@H]3N(CC5)[C@@H]4CC(C)=O)C[C@H]1[C@]2(CO)C(=O)OC | 6.1 µM | 5 µM | 5.6 µM | 4.8 µM | 5.1 µM |
| C/C=C1/CN(C)[C@H]2Cc3c([nH]c4ccccc34)[C@H](c3cc4[nH]c5c(c4cc3OC)CCN3C[C@H]4C[C@H](CC)[C@H]3[C@H]5C4)C[C@H]1[C@@H]2C(=O)OC | 4.7 µM | 4.8 µM | 4.3 µM | 4.5 µM | 4.4 µM |
| C/C=C1/CN(C)[C@H]2Cc3c([nH]c4ccccc34)[C@H](c3ccc4[nH]c5c(c4c3)CCN3C[C@@H]4C[C@H](CC)[C@H]3[C@@]5(C(=O)OC)C4)C[C@H]1[C@]2(CO)C(=O)OC | > 10 µM | 6.7 µM | 9.8 µM | 5.2 µM | 8.3 µM |
| CC[C@H]1C[C@@H]2C[C@@]3(C(=O)OC)c4[nH]c5c([C@@H]6C[C@H]7[C@@]8(C(=O)OC)CO[C@H](N(C)[C@H]8Cc8c6[nH]c6ccccc86)[C@@]76O[C@H]6C)c(OC)ccc5c4CCN(C2=O)[C@@H]13 | 8.3 µM | 5.7 µM | 5.9 µM | 8.2 µM | 5.8 µM |
| C/C=C1/CN2COC[C@]3(C(=O)OC)[C@@H]1C[C@@H](c1c(OC)ccc4c5c([nH]c14)[C@]1(C(=O)OC)C[C@H]4C[C@H](CC)[C@@H]1N(CC5)[C@@H]4CO)c1[nH]c4ccccc4c1C[C@H]23 | 6 µM | 4.8 µM | 4.7 µM | 5.1 µM | 4.9 µM |
| C/C=C1/CN2COC[C@]3(C(=O)OC)[C@@H]1C[C@@H](c1c(OC)ccc4c1N=C1[C@]5(C(=O)OC)C[C@H]6C[C@H](CC)[C@@H]5N(CC[C@]14O)C6)c1[nH]c4ccccc4c1C[C@H]23 | 6.5 µM | 4.5 µM | 4.9 µM | 8.2 µM | 4.7 µM |
| CC[C@H]1C[C@@H]2C[C@@]3(C(=O)OC)c4[nH]c5c([C@@H]6C[C@H]7[C@@]8(C(=O)OC)CO[C@H](N(C)[C@H]8Cc8c6[nH]c6ccccc86)[C@]76O[C@@H]6C)c(OC)ccc5c4CCN([C@@H]2CC(C)=O)[C@@H]13 | > 10 µM | > 10 µM | > 10 µM | > 10 µM | > 10 µM |

Further lines, with some results ahead:

| IC50 [1] | IC50 [2] | IC50 [3] | IC50 [5] | SMILES | IC50 [4] |
| --- | --- | --- | --- | --- | --- |
| 4.8 µM | 4.3 µM | 4.3 µM | 4.5 µM | C/C=C1/CN2COC[C@@]3(C(=O)OC)[C@@H]1C[C@@H](c1cc4c5c([nH]c4cc1OC)[C@]1(C(=O)OC)C[C@@H]4C[C@H](CC)[C@@H]1N(CC5)C4)c1[nH]c4ccccc4c1C[C@H]23 | 4.4 µM |
| 5.3 µM | 4.2 µM | 4.5 µM | 4.8 µM | C/C=C1/CN(C)[C@H]2Cc3c([nH]c4ccccc34)[C@H](c3c(OC)ccc4c5c([nH]c34)[C@]3(C(=O)OC)C[C@H]4C[C@H](CC)[C@@H]3N(CC5)C4)C[C@H]1[C@]2(CO)C(=O)OC | 4.1 µM |
| 4.9 µM | 4.5 µM | 4.3 µM | 4.5 µM | C/C=C1/CN(C)[C@H]2Cc3c([nH]c4ccccc34)[C@H](c3c(OC)ccc4c5c([nH]c34)[C@]3(C(=O)OC)C[C@H]4C[C@H](CC)[C@@H]3N(CC5)[C@@H]4CO)C[C@H]1[C@]2(CO)C(=O)OC | 4.9 µM |
| 3 µM | 2.7 µM | 3.1 µM | 2.8 µM | C/C=C1/CN(C)[C@H]2Cc3c([nH]c4ccccc34)[C@H](c3cc4c(cc3OC)N=C3[C@]5(C(=O)OC)C[C@H]6C[C@H](CC)[C@@H]5N(CC[C@@]34O)C6)C[C@H]1[C@]2(CO)C(=O)OC | 2.6 µM |
| 4.6 µM | 4.7 µM | 4.3 µM | 4.5 µM | CC[C@H]1C[C@H]2CN3CC[C@@]4(O)C(=Nc5cc(OC)c([C@@H]6C[C@H]7[C@@]8(C(=O)OC)CO[C@H](N(C)[C@H]8Cc8c6[nH]c6ccccc86)[C@@]76O[C@H]6C)cc54)[C@](C(=O)OC)(C2)[C@H]13 | 4.8 µM |
| 4.8 µM | 4.3 µM | 3.5 µM | 4.8 µM | C/C=C1/CN(C)[C@H]2Cc3c([nH]c4ccccc34)[C@H](c3c(OC)ccc4c5c([nH]c34)[C@]3(C(=O)OC)C[C@@H]4C[C@H](CC)[C@@H]3N(CC5)C4)C[C@H]1[C@@]2(CO)C(=O)OC | 4.7 µM |
| 5.6 µM | 4.8 µM | 5.3 µM | 4.8 µM | C/C=C1/CN(C)[C@H]2Cc3c([nH]c4ccccc34)[C@H](c3c(OC)ccc4c5c([nH]c34)[C@]3(C(=O)OC)C[C@H]4C[C@H](CC)[C@@H]3N3C[C@@H]5O[C@H]43)C[C@H]1[C@]2(CO)C(=O)OC | 4.7 µM |
| 5.6 µM | 5 µM | 4.4 µM | 5.2 µM | C/C=C1/CN(C)[C@H]2Cc3c([nH]c4ccccc34)C(c3c(OC)ccc4c5c([nH]c34)[C@]3(C(=O)OC)C[C@@H]4C[C@H](CC)[C@@H]3N(CC5)C4)C[C@H]1[C@@H]2C(=O)OC (stereo not given in full) | 4.1 µM |
| 4.4 µM | 4.6 µM | 4.4 µM | 3.2 µM | C/C=C1/CN(C)[C@H]2Cc3c([nH]c4ccccc34)[C@H](c3cc4c5c([nH]c4cc3OC)[C@]3(C(=O)OC)C[C@@H]4C[C@H](CC)[C@@H]3N(CC5)[C@@H]4CC(C)=O)C[C@H]1[C@@]2(CO)C(=O)OC | 4.4 µM |
| 0.0088 µM | 0.0036 µM | 0.0045 µM | 0.007 µM | CC(=O)O[C@H]1C(=O)[C@@]2(C)[C@H]([C@H](OC(=O)c3ccccc3)[C@]3(O)C[C@H](OC(=O)[C@H](O)[C@@H](NC(=O)c4ccccc4)c4ccccc4)C(C)=C1C3(C)C)[C@]1(OC(C)=O)CO[C@@H]1C[C@@H]2O [PACLITAXEL] | 2.36 µM |
| 0.0073 µM | 0.0044 µM | 0.023 µM | 0.032 µM | CC[C@]1(O)C[C@@H]2CN(CCc3c([nH]c4ccccc34)[C@@](C(=O)OC)(c3cc4c(cc3OC)N(C)[C@H]3[C@@](O)(C(=O)OC)[C@H](OC(C)=O)[C@]5(CC)C=CCN6CC[C@]43[C@@H]65)C2)C1 [VINBLASTINE] | 2.48 µM |
